Rows were chosen to be rich in hits. Some 2.4% of all compounds tested hit in one or more screens of this group.
ARNT TACC3 PPI: ARNT/TACC3 interaction disruption. AlphaScreen His-ARNT PAS-B/GST-TACC3 binding, luminescence; TACC3 fragment carries E629A point mutation. inhibition, % at 9.99 µM. 390,000 compounds, 0.66% hits. AID 623870;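 active means mean inhibition of replicates at least 50% and at least half of replicates each reaching 50%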;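 further: 0% = complete ARNT plus TACC3 wells and 100% = ARNT alone without TACC3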
CASP6 VEID inh: inhibitors of human caspase-6; inhibition, % at 12.5 µM; purified caspase-6, Z-VEID-R110 cleavage fluorescence; 350,000 compounds, 0.53% hits;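 active means mean inhibition across replicates at least about 35%, with every replicate also reaching that limit, limit read from the data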;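 further: 0% = median of neutral control wells and 100% = no fluorescence left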
ERAP1 HTS inh: blocks human ERAP1 aminopeptidase activity | AID 652197 | inhibition, % at 10.7 µM | 340,000 compounds, 0.15% hits | Q9NZ08 | recombinant ERAP1, Leu-AMC fluorescence, 60 min;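 active means mean replicate inhibition of at least 30%, or all replicates individually reaching that 30% level; inactive means mean below 30% and not every replicate reaching it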;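 further: 0% = neutral control wells and 100% = L-leucinethiol positive control wells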
rRNA inh HTS: inhibits bacterial ribosomal RNA function over humanized ribosomes | E. coli WT GFP vs humanized-ribosome RFP mutants, fluorescence, 24 h; hits give low values; DMSO median 0, no signal -100 | GFP signal change (wild-type ribosome), % (no concentration beside the values) | 350,000 compounds, 1.6% hits;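 active means significant combined selectivity score with lowered wild-type GFP, culture density cut under 30%, mutant RFP and density less affected; inactive means any of these conditions unmet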
PGC1a acetyl inh: modulators of PGC1a acetylation; U2OS PGC1a acetylation, AlphaScreen anti-acetyl-lysine; with virally co-expressed GCN5 acetyltransferase; 350,000 compounds, 0.17% hits; inhibition, % at 15.6 µM;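 active means every replicate shows inhibition of at least 40%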;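 further: 0% = neutral control wells and 100% = positive control wells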
S100A4 MyoIIA: S100A4-myosin IIA interaction inhibition; P26447; S100A4/TAMRA-MyoIIA peptide fluorescence polarization; inhibition, % at 10.7 µM; 360,000 compounds, 0.14% hits; AID 652163;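 active means mean inhibition of at least 70% across replicates, with every replicate also reaching that level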
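incubation = readout 5 min after mixing, signal stable up to 60 min | system = S100A4 monomer protein | buffer or medium = HEPES pH 7.2 with CaCl2, KCl, NaCl, DTT, Triton | benchmarks = neutral control DMSO, positive control TFP | also added = fluorescent myosin IIA peptide, 5 nM | compound dosing = one concentration per compound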
* hit, by the source's call; nt = not tested or not shown.

SMILES	ARNT TACC3 PPI	CASP6 VEID inh	ERAP1 HTS inh	rRNA inh HTS	PGC1a acetyl inh	S100A4 MyoIIA
CC(NC(=O)CN1c2cccc3cccc(c23)S1(=O)=O)c1ccccc1 (stereo unspecified)	nt	8	-7	-37	-12	12
C[C@@H]1CN([C@H](C)CO)C(=O)c2cc(NC(=O)Nc3ccc4c(c3)OCO4)ccc2O[C@H]1CN(C)C	-6	1	-3	-3	4	8
O=S1(=O)N=C(N(CCO)/N=C/c2ccccc2)c2ccccc21	nt	-1	1	-17	-7	8
O=C1Oc2ccccc2C(=O)/C1=C/N1CCN(c2ccccc2F)CC1	-3	0	0	-30*	5	-2
C[C@@H]1CN([C@@H](C)CO)C(=O)c2cc(NS(=O)(=O)c3cn(C)cn3)ccc2O[C@H]1CN(C)CC1CC1	-14	-1	-3	5	8	1
O=C(Nc1cccc(C(=O)N2CCOCC2)c1)c1ccc([N+](=O)[O-])cc1	-3	42*	-3	13	nt	0
COc1ccc(CCn2ccc(O)c(Cc3ccc(Cl)cc3)c2=O)cc1OC	-2	nt	3	-29*	15	-1
O=C1C=C(Nc2ccccc2O)c2ccccc2C1=O	22	41*	3	-30	-6	2
O=C1CCCC2=C1C(c1ccc(O)c(O)c1)c1c(ccc3ncccc13)N2 (stereo unspecified)	nt	62*	-1	6	1	-4
CCOc1ccc(OCCSc2nc3ccccc3[nH]2)cc1	-1	-3	-1	-28*	1	3
CO[C@@H]1CN(C)C(=O)c2cc(NS(=O)(=O)CC(F)(F)F)ccc2OC[C@H](C)N(Cc2ccccn2)C[C@H]1C	29	-2	4	1	0	3
CO[C@H]1CN(C)C(=O)c2ccc(NC(=O)C3CC3)cc2OC[C@H](C)N(C(=O)c2ccccc2F)C[C@@H]1C	-9	-2	2	1	8	14
O=C(C[C@@H]1CC[C@@H]2[C@H](COC[C@H](O)CN2C(=O)c2ccc3c(c2)OCO3)O1)NCCN1CCCCC1	-6	-17	-1	1	0	-9
COc1cc(C=NNC(=O)c2ccccc2NS(=O)(=O)c2cccs2)cc(OC)c1O	12	3	2	-52	0	-1
Fc1ccc(Br)cc1C1C=C(c2ccc(Br)cc2)Nc2ncnn21 (stereo unspecified)	-1	-1	-4	-30*	2	-10
C/C(=N\NC(=O)c1cc(-c2ccc(C)s2)[nH]n1)c1ccco1	nt	5	-1	-35*	nt	0
O=C(O)c1cc(-c2ccc(-c3c(-c4ccc5c(c4)OCO5)noc3-c3ccsc3)cc2)nc2ccccc12	3	37*	18	-12	-3	-2
Nc1c(/C=C2/C=CC(=O)C(O)=C2)c(=O)nc2sc(CC(=O)N3CCCC3)nn12	4	48*	1	8	nt	-2
CCOc1ccccc1C(=O)N/N=C/c1cccc2cccnc12	72*	nt	nt	nt	5	nt
C/C(=N/NC(=O)c1cc(C)[nH]n1)c1ccco1	5	-1	6	17	-12	7
O=C1CSC(=S)N1/N=C/c1ccc(O)c(O)c1O	98*	nt	nt	nt	1	nt
C[C@@H]1CN([C@@H](C)CO)C(=O)Cc2cc(NC(=O)Nc3ccc(C(F)(F)F)cc3)ccc2O[C@@H]1CN(C)Cc1ccc2c(c1)OCO2	3	5	0	6	4	2
O=c1oc(-c2cccc(Cl)c2)nc2c1cnn2-c1ccccc1	-4	nt	nt	nt	-7	nt
COc1cccc(C(=O)OC(C)C(=O)NCC2CCCCC2)c1 (stereo unspecified)	18	36*	-4	0	-8	2
Oc1ccc(Cl)cc1CNCc1cccc2ccccc12	-2	-1	-1	-24*	-3	-4
CSc1ccc(/C=C/c2ccc3cccc(O)c3n2)cc1	-6	0	12	-30*	nt	43
CNC(=O)C[C@H]1CC[C@@H]2[C@H](COC[C@@H](O)CN2Cc2ccc(C(F)(F)F)cc2)O1	-3	3	0	2	0	5
Cc1cccn2c(=O)c3cc(C#N)c(=NC(=O)c4ccccc4)n(Cc4ccco4)c3nc12	12	13	-25	10	-1	-5
CNC(=S)N1CCc2cc(OC)c(OC)cc2C1COc1ccc(F)cc1 (stereo unspecified)	11	3	-7	-4	-16	1
Cc1ccc(-c2cc(C(=O)NCC3CCCO3)no2)cc1 (stereo unspecified)	-7	nt	nt	nt	-2	nt

From PubChem
